The nature of assay [1]: Cytotoxicity against human RCC4/VHL cells after 4 days by XTT assay. Conditions: 96 h. Type of assay: functional, cell-based. The essentials: (§1)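 RCC4 (VHL-null) and RCC4/VHL (VHL reintroduced) cells kept in DMEM plus 10% FCS. After 4 d, media removed; XTT (0.3 mg/mL) with N-methyl dibenzopyrazine methyl sulfate in phenol red-free media added, 1–2 h at 37 °C. IC50 = concentration giving 50% growth inhibition.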
(In general: Formazan colour is commonly taken as a measure of viable cells.)

Assay [2] is described as follows: Cytotoxicity against human RCC4 cells after 4 days by XTT assay. The class given is functional, cell-based. Particulars: RCC4, 96 h. The gist of the method: as §1
Assay [3] is described as follows: Selectivity ratio of IC50 for human RCC4/VHL cells to IC50 for human RCC4 cells. The class given is functional. The gist of the method: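 IC50 values from 4-day XTT growth inhibition in RCC4/VHL and parental RCC4 cells (serial dilution from 40 µM top, triplicate); ratio taken as RCC4/VHL IC50 over RCC4 IC50.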

16 molecules from ChEMBL document CHEMBL3102767, “Identifying novel targets in renal cell carcinoma: design and synthesis of affinity chromatography reagents” (Bioorg Med Chem, 2014) can be followed below.

SMILES strings stand for the structures.

The term IC50 denotes the point on the concentration scale where inhibition reaches its midpoint.

With `Cc1cccc(Nc2nc(-c3ccnc(-c4cn(CCOCCOCCOCCOCCOCCOCCN)nn4)c3)cs2)c1`, the IC50 in assay [1] and in assay [2] was greater than 40 µM in each case.
On to `CN1CCN(Cc2ccc(S(=O)(=O)NCc3ccc(C(=O)Nc4cccnc4)cc3)cc2)CC1`, for which, in assay [3], the “Ratio IC50” value is on record as greater than 100. Moreover, the IC50 in assay [2] is less than 1 µM.
For `NCCOCCOCCOCCOCCOCCOCC#Cc1ccc(S(=O)(=O)NCc2ccc(C(=O)Nc3cccnc3)cc2)cc1`, the IC50 in assay [1] was greater than 40 µM; in assay [2] it was 5.8 µM. Further, the “Ratio IC50” value in assay [3] is greater than 7.
In the case of `Cc1cccc(S(=O)(=O)NCc2ccc(C(=O)Nc3cccnc3)cc2)c1`, in assay [3], the Ratio IC50 is greater than 100. This molecule also had an IC50 in assay [2] of less than 1 µM.
With `COc1ccc(S(=O)(=O)NCc2ccc(C(=O)Nc3cccnc3)cc2)cc1OC`, the “Ratio IC50” value in assay [3] was greater than 100. In assay [2], this molecule gave a 50% inhibitory concentration (IC50) of less than 1 µM.
Turning to `CC(C)(C)c1ccc(S(=O)(=O)NCc2ccc(C(=O)Nc3cccnc3)cc2)cc1`, the half-maximal inhibitory concentration (IC50) in assay [1] was greater than 40 µM; in assay [2], 0.16 µM. For the same molecule, the “Ratio IC50” value in assay [3] is recorded as greater than 250.
As to `CCN(c1cccc(C)c1)c1nc(-c2ccncc2-c2cn(CCOCCOCCOCCOCCOCCOCCN)nn2)cs1`, the IC50 in assay [1] and in assay [2] was greater than 40 µM in each case.
With `Cc1cccc(Nc2nc(-c3ccncc3)cs2)c1`, the results for the IC50 in assay [1] and in assay [2] were 40 µM and 2.1 µM, respectively. Further, the “Ratio IC50” value in assay [3] was 19.
Turning to `Cn1ccc(-c2cccc(S(=O)(=O)NCc3ccc(C(=O)Nc4cccnc4)cc3)c2)n1`, in assay [3], the “Ratio IC50” value is listed as greater than 100. In assay [2], this molecule returned an IC50 of less than 1 µM.
For `Cc1cccc(Nc2nc(-c3ccnc(-c4cn(CCCCCCN)nn4)c3)cs2)c1.O=C(O)C(F)(F)F`, the figures for the IC50 in assay [1] and in assay [2] were 2.6 µM and 1.7 µM, respectively. The “Ratio IC50” value in assay [3] is 1.5.
In the case of `CCN(c1cccc(C)c1)c1nc(-c2ccnc(-c3cn(CCOCCOCCOCCOCCOCCOCCN)nn3)c2)cs1`, the IC50 in assay [1] and in assay [2] was greater than 40 µM throughout.
Take `Cc1cccc(Nc2nc(-c3ccncc3-c3cn(CCOCCOCCOCCOCCOCCOCCN)nn3)cs2)c1.O=C(O)C(F)(F)F`: the IC50 amounted to 3.9 µM in assay [1] and 2.9 µM in assay [2]. Further, in assay [3], the “Ratio IC50” value was determined as 1.3.
Regarding `NCCOCCOCCOCCOCCOCCOCCCc1ccc(S(=O)(=O)NCc2ccc(C(=O)Nc3cccnc3)cc2)cc1`, the IC50 is greater than 40 µM in assay [1] and 7.9 µM in assay [2]. Besides, in assay [3], the “Ratio IC50” value is listed as greater than 5.
Consider `NCCOCCOCCOCCOCCOCCOCCCc1ccc(S(=O)(=O)NCc2ccc(C(=O)Nc3ccccc3)cc2)cc1`, for which the IC50 in assay [1] and in assay [2] was greater than 40 µM in each case.
On to `CN1CCN(c2ccc(S(=O)(=O)NCc3ccc(C(=O)Nc4cccnc4)cc3)cc2)CC1`, for which the “Ratio IC50” value in assay [3] is on record as greater than 100. This molecule also showed an IC50 in assay [2] of less than 1 µM.
Consider `Cl.O=C(Nc1cccnc1)c1ccc(CNS(=O)(=O)c2ccc(CN3CCOCC3)cc2)cc1`, for which the “Ratio IC50” value in assay [3] is listed as greater than 100. The IC50 in assay [2] is less than 1 µM.
